Experimental data published in PMC7396963 (Journal of pharmaceutical and biomedical analysis, 2018).
Read-outs that look alike come from different tables or passages of the source.

Legend:
[1] = Glucuronidation kinetics of NBIF in MkLM; format: in vitro ADME, monkeys; details: glucuronide formation from NBIF, UDPGA-supplemented MkLM
Outline: (§1)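 Incubation in 50 mM Tris-HCl (pH 7.4) with 4.0 mM MgCl2, 22 μg/mL alamethicin, 4.4 mM saccharolactone and 3.5 mM UDPGA. Enzyme source is recombinant UGT or pooled liver or intestinal microsomes, as the line states. Test compound 0.16–80 μM, 1 h. Ice-cold acetonitrile stop, centrifugation, UHPLC/Q-TOF-MS semi-quantification of glucuronides. Minus-UDPGA control. Triplicate. Michaelis-Menten or substrate-inhibition model chosen by Eadie-Hofstee plot; CLint = Vmax/Km.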

[2] = Glucuronidation kinetics of NBIF in HLM; format: in vitro ADME, human
Outline: as §1

[3] = Glucuronidation kinetics of NBIF in HIM; format: in vitro ADME, human; details: glucuronide formation from NBIF, UDPGA-supplemented HIM
Outline: as §1

[4] = Glucuronidation kinetics of NBIF in RLM; format: in vitro ADME, rats; details: glucuronide formation from NBIF, UDPGA-supplemented RLM
Outline: as §1

[5] = biological target: T1, UGT1A9 (Homo sapiens, UniProt O60656); assay: Glucuronidation kinetics of NBIF by recombinant UGT1A9; format: in vitro ADME; details: for Vmax: glucuronide formation from NBIF, recombinant UGT1A9
T1 sequence (O60656 26-530): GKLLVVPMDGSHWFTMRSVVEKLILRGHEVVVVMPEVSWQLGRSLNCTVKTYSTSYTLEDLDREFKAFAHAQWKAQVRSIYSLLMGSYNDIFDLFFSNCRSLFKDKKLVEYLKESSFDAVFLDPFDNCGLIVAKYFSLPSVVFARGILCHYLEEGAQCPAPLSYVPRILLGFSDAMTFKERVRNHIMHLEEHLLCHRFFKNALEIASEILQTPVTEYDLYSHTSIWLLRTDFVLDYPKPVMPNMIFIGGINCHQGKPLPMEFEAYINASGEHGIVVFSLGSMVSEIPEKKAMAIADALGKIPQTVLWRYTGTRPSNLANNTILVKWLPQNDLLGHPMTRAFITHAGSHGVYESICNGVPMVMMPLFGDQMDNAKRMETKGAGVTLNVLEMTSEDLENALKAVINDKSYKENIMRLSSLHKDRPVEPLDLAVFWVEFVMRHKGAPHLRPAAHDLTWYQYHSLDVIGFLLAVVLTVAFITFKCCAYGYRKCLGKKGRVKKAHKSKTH
Outline: as §1

[6] = biological target: T2, UGT1A7 (Homo sapiens, UniProt Q9HAW7); assay: Glucuronidation kinetics of NBIF by recombinant UGT1A7; format: in vitro ADME; details: glucuronide formation from NBIF
T2 sequence (Q9HAW7 26-530): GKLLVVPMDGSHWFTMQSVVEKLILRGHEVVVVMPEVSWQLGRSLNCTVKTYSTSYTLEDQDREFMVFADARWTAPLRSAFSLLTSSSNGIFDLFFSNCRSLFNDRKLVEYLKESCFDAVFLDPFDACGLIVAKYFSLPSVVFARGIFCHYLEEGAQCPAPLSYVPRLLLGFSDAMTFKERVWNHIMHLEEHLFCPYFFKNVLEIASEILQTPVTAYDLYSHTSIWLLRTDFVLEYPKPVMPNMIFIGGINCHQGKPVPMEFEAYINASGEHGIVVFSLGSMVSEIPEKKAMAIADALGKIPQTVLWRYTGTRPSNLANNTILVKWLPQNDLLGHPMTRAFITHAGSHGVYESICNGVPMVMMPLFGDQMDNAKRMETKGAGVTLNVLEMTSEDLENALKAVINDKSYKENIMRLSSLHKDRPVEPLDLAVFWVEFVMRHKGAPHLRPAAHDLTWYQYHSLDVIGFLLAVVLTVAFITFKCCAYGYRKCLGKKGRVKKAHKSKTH
Outline: as §1

[7] = biological target: T3, UGT1A8 (Homo sapiens, UniProt Q9HAW9); assay: Glucuronidation kinetics of NBIF by recombinant UGT1A8; format: in vitro ADME; details: glucuronide formation from NBIF
T3 sequence (Q9HAW9 26-530): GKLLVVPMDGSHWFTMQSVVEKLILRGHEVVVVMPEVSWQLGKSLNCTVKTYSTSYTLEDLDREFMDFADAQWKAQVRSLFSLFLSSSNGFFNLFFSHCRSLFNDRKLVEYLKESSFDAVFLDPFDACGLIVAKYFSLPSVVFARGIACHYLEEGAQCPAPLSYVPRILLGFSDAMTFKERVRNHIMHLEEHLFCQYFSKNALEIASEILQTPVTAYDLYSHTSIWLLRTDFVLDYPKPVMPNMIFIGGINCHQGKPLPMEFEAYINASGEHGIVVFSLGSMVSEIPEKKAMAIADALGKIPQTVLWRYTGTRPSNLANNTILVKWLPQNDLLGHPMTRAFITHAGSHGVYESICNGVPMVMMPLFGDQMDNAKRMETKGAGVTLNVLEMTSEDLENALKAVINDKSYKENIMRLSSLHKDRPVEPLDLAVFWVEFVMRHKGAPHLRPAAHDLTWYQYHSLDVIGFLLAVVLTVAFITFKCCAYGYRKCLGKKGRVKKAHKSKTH
Outline: as §1

[8] = Glucuronidation kinetics of NBIF in DLM; format: in vitro ADME, dogs; details: glucuronide formation from NBIF, UDPGA-supplemented DLM
Outline: as §1

[9] = Glucuronidation kinetics of NBIF in RaLM; format: in vitro ADME, rabbits; details: glucuronide formation from NBIF, UDPGA-supplemented RaLM
Outline: as §1

[10] = biological target: T4, UGT1A1 (Homo sapiens, UniProt P22309); assay: Glucuronidation kinetics of NBIF by recombinant UGT1A1; format: in vitro ADME; details: glucuronide formation from NBIF
T4 sequence (P22309 26-533): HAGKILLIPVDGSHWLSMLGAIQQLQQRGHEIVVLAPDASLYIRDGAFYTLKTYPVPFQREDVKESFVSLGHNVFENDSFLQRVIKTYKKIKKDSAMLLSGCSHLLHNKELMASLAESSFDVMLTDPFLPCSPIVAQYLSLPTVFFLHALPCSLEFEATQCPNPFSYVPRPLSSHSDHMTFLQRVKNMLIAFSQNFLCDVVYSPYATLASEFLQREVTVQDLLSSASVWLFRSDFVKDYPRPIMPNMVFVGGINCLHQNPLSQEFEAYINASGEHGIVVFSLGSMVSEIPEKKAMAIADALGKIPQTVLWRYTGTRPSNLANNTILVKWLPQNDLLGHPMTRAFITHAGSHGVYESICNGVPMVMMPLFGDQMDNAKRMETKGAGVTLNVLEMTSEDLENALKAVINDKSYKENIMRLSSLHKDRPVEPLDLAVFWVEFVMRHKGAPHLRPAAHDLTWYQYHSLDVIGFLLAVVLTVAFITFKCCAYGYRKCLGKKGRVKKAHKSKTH
Outline: as §1

[11] = Glucuronidation kinetics of NBIF in MLM; format: in vitro ADME, mice; details: glucuronide formation from NBIF, UDPGA-supplemented MLM
Outline: as §1

[12] = biological target: human monoamine oxidase-A; details: cited from earlier work
[13] = biological target: α-glucosidase; details: α-glucosidase inhibitory activities; cited from earlier work
[14] = biological target: human carboxylesterase 2; details: cited from earlier work
[15] = Species difference analysis of NBIF metabolism; format: in vitro ADME; details: CLint, HLM versus animal liver microsomes
Outline: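 CLint values (Vmax/Km from model fits) for oxidation and glucuronidation come from pooled human liver microsomes and from monkey, rat, mouse, dog and rabbit liver microsomes. Each was incubated with test compound at 0.16–80 μM, using NADPH-supplemented oxidation or UDPGA/alamethicin glucuronidation conditions. Metabolites were measured by UHPLC/Q-TOF-MS in triplicate.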

[16] = test system: UDP-glucuronosyltransferase 1A1 (UGT1A1); details: inhibitory effect on UGT1A1; cited from earlier work
[17] = test system: platelet aggregation; details: inhibition of platelet aggregation; cited from earlier work
[18] = inhibitory effect on HLM; cited from earlier work
[19] = biological target: human monoamine oxidase-B; details: cited from earlier work
[20] = glucuronidation; cited from earlier work
[21] = glucuronidation; cited from earlier work; remark: listed apart in the source
[22] = glucuronide formation from NBIF, UDPGA-supplemented HLM

Row | SMILES | Ki [4] [µM] | Vmax [5] [pmol/min/mg] | Ki [6] [µM] | Vmax [6] [pmol/min/mg] | Vmax [7] [pmol/min/mg] | Ki [10] [µM] | Vmax [10] [pmol/min/mg] | Ki [11] [µM] | Vmax [1] [pmol/min/mg] | Vmax [2, 22] [pmol/min/mg] | Vmax [3] [pmol/min/mg] | Vmax [4] [pmol/min/mg] | Vmax [8] [pmol/min/mg] | Vmax [9] [pmol/min/mg] | Vmax [11] [pmol/min/mg] | further results
1 | CC(C)=CCc1cc(-c2coc3cc(O)ccc3c2=O)ccc1O [NBIF, Neobavaisoflavone] |  |  |  |  |  |  |  |  |  |  |  |  |  |  |  | IC50 [12]: 66.5 µM; microsomal CLint ([2]; human, human liver microsomes (HLM) and HIM, pH 7.4): 60 to 949 µL/min/mg; microsomal CLint ([5]; human, recombinant UGT1A9, pH 7.4): 1070 µL/min/mg; IC50 [13]: 27.7 µM; IC50 [14]: 6.39 µM; species differences in glucuronidation [15]: approximately 2.3 fold; species differences in the phase I metabolism [15]: approximately 16.1 fold; IC50 [16]: 2.42 µM; IC50 [17]: 2.5 µM; IC50 [18]: 2.25 µM; IC50 [19]: 77.3 µM
2 | COc1ccc(-c2oc3c(CC=C(C)C)c(O)cc(O)c3c(=O)c2O)cc1 [icaritin] |  |  |  |  |  |  |  |  |  |  |  |  |  |  |  | CLint values [20]: more than 270 μL/min/mg
3 | COc1ccc(-c2oc3c(CCC(C)(C)O)c(O)cc(O)c3c(=O)c2O)cc1 [wushanicaritin] |  |  |  |  |  |  |  |  |  |  |  |  |  |  |  | CLint values [21]: > 160 µL/min/mg

More lines, main results first:

Row | Ki [4] [µM] | Vmax [5] [pmol/min/mg] | Ki [6] [µM] | Vmax [6] [pmol/min/mg] | Vmax [7] [pmol/min/mg] | Ki [10] [µM] | Vmax [10] [pmol/min/mg] | Ki [11] [µM] | SMILES | Vmax [1] [pmol/min/mg] | Vmax [2, 22] [pmol/min/mg] | Vmax [3] [pmol/min/mg] | Vmax [4] [pmol/min/mg] | Vmax [8] [pmol/min/mg] | Vmax [9] [pmol/min/mg] | Vmax [11] [pmol/min/mg] | further results
4 | 24.73 ± 4.75 | 70.01 ± 1.37 | 61.82 ± 13.5 | 11.93 ± 0.55 | 419.1 ± 18.69 | 291.1 ± 100.1 | 912.4 ± 49.36 | 38.19 ± 10.18 | CC(C)=CCc1cc(-c2coc3cc(O[C@@H]4O[C@H](C(=O)O)[C@@H](O)[C@H](O)[C@H]4O)ccc3c2=O)ccc1O [G1, NBIF-7-O-glucuronide] | 4129.0 ± 182.8 | 1788.0 ± 203.6 | 409.3 ± 18.9 | 2490.0 ± 249.5 | 1807.0 ± 48.14 | 3006.0 ± 103.8 | 3589.0 ± 432.9 | Ki [2, 22]: 48.45 ± 13.86 µM
5 | 9.09 ± 1.82 | 805.9 ± 17.46 | 154.5 ± 44.85 | 135.3 ± 4.36 | 147.0 ± 6.84 | 401.2 ± 135.7 | 48.33 ± 1.59 | 31.68 ± 9.16 | CC(C)=CCc1cc(-c2coc3cc(O)ccc3c2=O)ccc1O[C@@H]1O[C@H](C(=O)O)[C@@H](O)[C@H](O)[C@H]1O [G2, NBIF-4′-O-glucuronide] | 7072.0 ± 228.4 | 919.1 ± 20.23 | 8655.0 ± 1021.0 | 826.6 ± 99.48 | 3363.0 ± 85.47 | 3411.0 ± 155.5 | 3878.0 ± 563.1 | Ki [3]: 33.32 ± 7.95 µM
